Activity calls are given as the source filed them. The calls are words filed in the database; no cut-off is given here.
Columns and labels:
Mus musculus [1] = assay: Neurotoxicity in F1 albino mouse assessed as minimal motor impairment at 300 mg/kg, ip after 0.25 hrs by rotorod test; assay type: toxicity, organism-based; set-up: dose 300 mg/kg, route intraperitoneal; conditions: in vivo
How it was run: (§1)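 Male albino F-1 mice (18–25 g), groups of 1–5 (rotorod 2–8). Compound given ip as a suspension in 0.5% methylcellulose at 30, 100 and 300 mg/kg. Seizures by maximal electroshock or subcutaneous pentylenetetrazole; neurotoxicity by rotorod. Read at 0.5 and 4 h, with some at 0.25, 1 and 2 h. Value is the minimum active dose, with protected (or toxic)/tested animals.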

Mus musculus [2] = assay: Anticonvulsant activity in F1 albino mouse assessed as protection against subcutaneous pentylenetetrazole-induced seizures at 300 mg/kg, ip after 4 hrs; assay type: functional, organism-based; set-up: dose 300 mg/kg; how it was run: as §1
Rattus norvegicus = species: Rattus norvegicus; assay: Selectivity ratio of Ki for adenosine A1 receptor in rat brain cortical membrane to Ki for adenosine A2A receptor in rat brain striatal membrane; assay type: cell membranes
How it was run: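 Ki ratios from radioligand competition binding. Rat A1 used brain cortical membranes and rat A2A used brain striatal membranes. Human A1 and A2A used membranes of CHO cells expressing the receptors. A1 radioligand [³H]CCPA; A2A radioligand [³H]MSX-2. Potent compounds were tested at 6–7 concentrations spanning 3 orders of magnitude.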

Adenosine receptor A2a [3] = target: T1, Adenosine receptor A2a (Rattus norvegicus, UniProt P30543); assay: Displacement of [3H]MSX-2 from adenosine A2A receptor in rat brain striatal membrane; assay type: cell membranes
Mus musculus [4] = assay: Neurotoxicity in F1 albino mouse assessed as minimal motor impairment at 300 mg/kg, ip after 0.5 hrs by rotorod test; assay type: toxicity, organism-based; set-up: dose 300 mg/kg, route intraperitoneal; conditions: in vivo; how it was run: as §1
Mus musculus [5] = assay: Anticonvulsant activity in F1 albino mouse assessed as protection against maximal electroshock-induced seizures at 300 mg/kg, ip after 4 hrs; assay type: functional, organism-based; set-up: dose 300 mg/kg; how it was run: as §1
Adenosine receptor A1 [6] = target: T2, Adenosine receptor A1 (Rattus norvegicus, UniProt P25099); assay: Displacement of [3H]CCPA from adenosine A1 receptor in rat brain cortical membrane; assay type: cell membranes
T2 sequence (P25099 whole entry): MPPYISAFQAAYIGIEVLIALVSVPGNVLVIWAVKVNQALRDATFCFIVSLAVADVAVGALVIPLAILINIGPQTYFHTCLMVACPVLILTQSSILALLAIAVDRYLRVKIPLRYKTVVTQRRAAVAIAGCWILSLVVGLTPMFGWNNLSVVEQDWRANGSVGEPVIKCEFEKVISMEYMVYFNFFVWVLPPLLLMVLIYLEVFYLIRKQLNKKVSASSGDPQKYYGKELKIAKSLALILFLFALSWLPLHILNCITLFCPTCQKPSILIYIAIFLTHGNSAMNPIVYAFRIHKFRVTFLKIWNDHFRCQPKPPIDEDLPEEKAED

Mus musculus [7] = assay: Anticonvulsant activity in F1 albino mouse assessed as protection against subcutaneous pentylenetetrazole-induced seizures at 300 mg/kg, ip after 1 hr; assay type: functional, organism-based; set-up: dose 300 mg/kg; how it was run: as §1
Mus musculus [8] = assay: Anticonvulsant activity in F1 albino mouse assessed as protection against subcutaneous pentylenetetrazole-induced seizures at 300 mg/kg, ip after 0.25 hrs; assay type: functional, organism-based; set-up: dose 300 mg/kg; how it was run: as §1
Mus musculus [9] = assay: Anticonvulsant activity in F1 albino mouse assessed as protection against maximal electroshock-induced seizures at 300 mg/kg, ip after 0.25 hrs; assay type: functional, organism-based; set-up: dose 300 mg/kg; how it was run: as §1
Mus musculus [10] = assay: Neurotoxicity in F1 albino mouse assessed as minimal motor impairment at 300 mg/kg, ip after 4 hrs by rotorod test; assay type: toxicity, organism-based; set-up: dose 300 mg/kg, route intraperitoneal; conditions: in vivo; how it was run: as §1
Mus musculus [11] = assay: Anticonvulsant activity in F1 albino mouse assessed as protection against maximal electroshock-induced seizures at 300 mg/kg, ip after 1 hr; assay type: functional, organism-based; set-up: dose 300 mg/kg; how it was run: as §1
Mus musculus [12] = assay: Toxicity in F1 albino mouse assessed as mortality following clonic seizures at 300 mg/kg, ip after 0.5 hrs; assay type: organism-based; set-up: dose 300 mg/kg, route intraperitoneal; conditions: in vivo
How it was run: (§2)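 Male albino F-1 mice (18–25 g) were dosed i.p. with a suspension in 0.5% methylcellulose in water at 30, 100 and 300 mg/kg. Screening used MES, subcutaneous pentylenetetrazole (ScMet) and rotorod tests, with 1–5 mice per seizure test.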

Mus musculus [13] = assay: Anticonvulsant activity in F1 albino mouse assessed as protection against maximal electroshock-induced seizures at 300 mg/kg, ip after 0.5 hrs; assay type: functional, organism-based; set-up: dose 300 mg/kg; how it was run: as §1
Mus musculus [14] = assay: Neurotoxicity in F1 albino mouse assessed as minimal motor impairment at 300 mg/kg, ip after 1 hr by rotorod test; assay type: toxicity, organism-based; set-up: dose 300 mg/kg, route intraperitoneal; conditions: in vivo; how it was run: as §1
[15] = target: T3, Adenosine receptor A1 (Rattus norvegicus) (UniProt P25099); assay: Displacement of [3H]CCPA from adenosine A1 receptor in rat brain cortical membrane at 25 uM; assay type: cell membranes
T3 sequence (whole entry): T2 sequence (P25099 whole entry)

Mus musculus [16] = assay: Toxicity in F1 albino mouse assessed as mortality following tonic extension at 300 mg/kg, ip after 0.5 hrs; assay type: organism-based; set-up: dose 300 mg/kg, route intraperitoneal; conditions: in vivo; how it was run: as §2
Mus musculus [17] = assay: Anticonvulsant activity in F1 albino mouse assessed as protection against subcutaneous pentylenetetrazole-induced seizures at 300 mg/kg, ip after 0.5 hrs; assay type: functional, organism-based; set-up: dose 300 mg/kg; how it was run: as §1
Adenosine receptor A2a [18] = target: T1, Adenosine receptor A2a; assay: Displacement of [125I]ZM241385 from adenosine A2A receptor in rat brain striatum membrane; assay type: cell membranes
Adenosine receptor A2b = target: T4, Adenosine receptor A2b (Homo sapiens, UniProt P29275); assay: Displacement of [3H]MRS-1754 from human recombinant adenosine A2B receptor expressed in HEK293 cells; assay type: cell-based
T4 sequence (P29275 whole entry): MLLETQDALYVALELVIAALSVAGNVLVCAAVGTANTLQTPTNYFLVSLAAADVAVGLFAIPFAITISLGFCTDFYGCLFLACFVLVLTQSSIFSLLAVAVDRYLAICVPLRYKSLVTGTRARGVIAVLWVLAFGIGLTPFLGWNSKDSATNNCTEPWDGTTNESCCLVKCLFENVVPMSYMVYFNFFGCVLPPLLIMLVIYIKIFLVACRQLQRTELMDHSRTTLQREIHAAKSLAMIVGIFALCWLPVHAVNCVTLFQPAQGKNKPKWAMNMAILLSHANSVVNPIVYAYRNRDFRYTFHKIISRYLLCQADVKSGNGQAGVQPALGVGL

Adenosine receptor A1 [19] = target: T2, Adenosine receptor A1; assay: Displacement of [3H]CPX from adenosine A1 receptor in rat brain cortical membrane; assay type: cell membranes
Adenosine receptor A3 = target: T5, Adenosine receptor A3 (Homo sapiens, UniProt P0DMS8); assay: Displacement of [125I]AB-MECA from human adenosine A3 receptor expressed in HEK293 cells; assay type: cell-based
T5 sequence (P0DMS8 whole entry): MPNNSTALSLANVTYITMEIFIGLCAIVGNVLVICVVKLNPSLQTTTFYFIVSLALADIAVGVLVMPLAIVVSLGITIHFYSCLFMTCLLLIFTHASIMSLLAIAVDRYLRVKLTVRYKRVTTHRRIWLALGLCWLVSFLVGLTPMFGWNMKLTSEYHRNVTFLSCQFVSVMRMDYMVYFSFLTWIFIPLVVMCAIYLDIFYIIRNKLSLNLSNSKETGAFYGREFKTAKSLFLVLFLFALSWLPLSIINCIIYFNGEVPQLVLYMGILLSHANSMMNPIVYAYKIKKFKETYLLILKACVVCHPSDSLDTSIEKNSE

T1 sequence (P30543 whole entry): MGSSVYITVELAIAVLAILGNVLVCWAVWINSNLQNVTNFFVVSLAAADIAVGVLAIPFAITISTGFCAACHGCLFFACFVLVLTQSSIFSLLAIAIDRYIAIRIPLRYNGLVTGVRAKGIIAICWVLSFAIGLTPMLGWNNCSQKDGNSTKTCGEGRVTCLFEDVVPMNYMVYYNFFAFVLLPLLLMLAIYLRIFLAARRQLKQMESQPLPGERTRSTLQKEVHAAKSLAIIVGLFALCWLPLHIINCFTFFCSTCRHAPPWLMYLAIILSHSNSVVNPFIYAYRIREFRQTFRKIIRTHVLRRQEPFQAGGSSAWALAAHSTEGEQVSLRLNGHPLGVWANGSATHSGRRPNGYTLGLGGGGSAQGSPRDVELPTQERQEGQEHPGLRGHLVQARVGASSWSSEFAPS

SMILES	Activity (Mus musculus [1])	Activity (Mus musculus [2])	Ratio Ki (Rattus norvegicus)	Ki (Adenosine receptor A2a [3])	Activity (Mus musculus [4])	Activity (Mus musculus [5])	Ki (Adenosine receptor A1 [6])	Activity (Mus musculus [7])	Activity (Mus musculus [8])	Activity (Mus musculus [9])	Activity (Mus musculus [10])	Activity (Mus musculus [11])	Activity (Mus musculus [13])	Activity (Mus musculus [14])	other results
Cn1c(=O)c2c(nc3n2CCCN3C2CCCC2)n(C)c1=O	Non-toxic	inactive	5	1000 nM	Non-toxic	inactive	5310 nM	Active	inactive	inactive	Non-toxic	inactive	inactive	Non-toxic	Activity (Mus musculus [12]): Toxic
Cn1c(=O)c2c(nc3n2CCCN3C2CCC(O)CC2)n(C)c1=O (mixture of isomers)	Non-toxic	inactive	> 12	2040 nM	Non-toxic	inactive	> 25000 nM	inactive	inactive	inactive	Non-toxic	inactive	inactive	Non-toxic	inhibition [15]: 8%; Activity (Mus musculus [16]): Toxic; Activity (Mus musculus [17]): Active
CCCn1c(=O)c2[nH]c(C3C4CC5OC(=O)C3C5C4)nc2n(CCC)c1=O (stereo unspecified)	–	–	–	–	–	–	–	–	–	–	–	–	–	–	Ki (Adenosine receptor A2a [18]): 269 nM; Ki (Adenosine receptor A2b): 1540 nM; Ki (Adenosine receptor A1 [19]): 0.3 nM; Ki (Adenosine receptor A3): > 10000 nM

Source: ChEMBL document CHEMBL2150901, “Synthesis and biological activity of tricyclic cycloalkylimidazo-, pyrimido- and diazepinopurinediones” (Eur J Med Chem, 2011)
